Series [1] relates to Zika strain MR766 (infectivity in Vero cells). Put plainly: TCID50 end point dilution infectivity assay. In kind it is cell-based, Zika virus. The following applies: tested at 25 μM; activity cutoff <0.6. The procedure, abridged: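 End-point dilution: Vero cells were seeded at 2 × 10^4 cells/well. The next day, medium was replaced with serial dilutions of ZIKV, untreated or pretreated 1 h at 37 °C with the test compound or controls. After 6 days at 37 °C, cells were fixed in 3.7% formaldehyde and stained with crystal violet. Wells were scored for CPE, and TCID50 was calculated by the Reed and Muench method.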

In series [2] the test system is Zika-induced caspase 3/7 activity in Vero cells. Kind of series: Caspase activity assay. The series is classed as cell-based, Zika virus. The following applies: tested at 25 μM; relative to virus alone or virus with DMSO. Summed up: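 ZIKV MR766 was pre-incubated with the DMSO-dissolved test compound or controls for 1 h at 37 °C, then added to Vero cells seeded at 1 × 10^4 cells/well the previous day (medium removed). Cells were incubated 3 days, viability read first (CellTiter-Fluor), then caspase 3/7 luminescence (Caspase-Glo 3/7). Run in triplicate.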

In another series the test system is Vero cells. Kind of series: Compound cytotoxicity. The series is classed as cell-based. Particulars: 25 μM, no virus, 3 days, triplicate, values <1 = cytotoxic. The procedure, abridged:
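Vero cells seeded at 1 × 10^4 cells/well were exposed the next day, with no virus, to the DMSO-dissolved test compound. Handling matched the infected viability assay, including the 1 h 37 °C compound pre-incubation step. Viability was read by CellTiter-Fluor after 3 days.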

Series [3] has as its system Zika strain MR766 (ZIKV-induced cell killing of Vero cells). Kind of series: Cell viability assay in the presence of virus. The series is classed as cell-based, Zika virus. The following applies: tested at 25 μM; values over 1 signify inhibition of ZIKV-induced cell killing. The procedure, abridged:
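Vero cells (DMEM, 10% heat-inactivated FBS, 37 °C, 5% CO2) were seeded at 1 × 10^4 cells/well. The next day they were infected with ZIKV that had been pretreated 1 h at 37 °C with the DMSO-dissolved test compound or controls. After 3 days, viability was read by CellTiter-Fluor fluorescence and normalized to infected cells. Run in triplicate.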

`C#C[C@@]1(O)[C@H](O)[C@@H](CO)O[C@H]1n1ccc2c(N)ncnc21` [NITD008] had a TCID50 infectivity in series [1] below 0.6. Further, the caspase activity entry in series [2] is “suppressed caspase activity”. Besides, the compound cytotoxicity entry in the series on Vero cells is reported as “some cytotoxicity”. The “cell viability (normalized to ZIKV-infected cells)” value in series [3] was above 1.0.

On to `C[C@H](NC(=O)C(=O)Nc1ccccc1C(C)(C)C)C(=O)N[C@@H](CC(=O)O)C(=O)COc1c(F)c(F)cc(F)c1F` [emricasan], for which, in series [2], the caspase activity result was “suppressed caspase activity”.
